Activity calls are given as the source filed them. No cut-off for these calls is given here. Bounds are passed on as bounds.

The values that follow come from ChEMBL document CHEMBL3352255, “Tailor-made fluorescent trilobolide to study its biological relevance” (J Med Chem, 2014).

In data set [1] the test system is HT-29. Description: Cytotoxicity against human HT-29 cells after 72 hrs by WST-1 assay. Format: functional, cell-based. As to conditions: HT-29, 72 h. Put shortly: (§1)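 Dark cytotoxicity (no light exposure) by WST-1 tetrazolium-to-formazan conversion reflecting metabolic activity; compounds tested at concentrations up to 50 μM for 24, 48 or 72 h; IC50 taken as concentration giving 50% inhibition of cell viability.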
On the technique in general: Tetrazolium assays rely on reduction of a dye to a coloured formazan, in cell work by metabolically active cells.

Data set [2] is described as follows: Cellular uptake in Endoplasmic reticulum of human U2OS cells at 1 uM after 1 hr by fluorescence microscopy. It counts as ADME, cell-based. In a few lines:
(§2)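 Live-cell fluorescence microscopy of cells exposed to Bodipy-labelled conjugates at 1 μM for 1 h. ER was co-stained with ER-Tracker Blue-White DPX (100 nM, 20 min) to check colocalisation. A Bodipy dye-only stain served as control.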

For data set [3], the system named is C2C12. Description: Cellular uptake in mouse C2C12 cells at 1 uM after 20 mins by fluorescence microscopy. It counts as ADME, cell-based. Conditions: c2c12, 20 min. Put shortly:
(§3)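 Uptake into living cells was followed by fluorescence microscopy at 10, 20 and 40 min and at 1, 3, 5 and 24 h. Green-emitting Bodipy conjugates were given at 1 μM. A Bodipy dye-only stain served as control for dye-driven localisation.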

The test system of data set [4] is HT-29. The data set is described as follows: Cytotoxicity against human HT-29 cells after 24 hrs by WST-1 assay. Format: functional, cell-based. As to conditions: HT-29, 24 h. In a few lines: as §1
Data set [5] is described as follows: Cytotoxicity against rat peritoneal cells assessed as reduction in cell viability at 40 uM after 24 hrs by WST-1 assay. It counts as cell-based.
The subject of the next data set is MCF7. The data set is described as follows: Cytotoxicity against human MCF7 cells after 72 hrs by WST-1 assay. As to conditions: MCF7, 72 h. It counts as functional, cell-based. In a few lines: as §1
In data set [6] the test system is HT-29. The data set is described as follows: Cytotoxicity against human HT-29 cells after 48 hrs by WST-1 assay. Conditions: HT-29, 48 h. Format: functional, cell-based. Put shortly:
as §1

In data set [7] the test system is U2OS. Description: Cellular uptake in human U2OS cells at 2 uM after 0.5 to 24 hrs by fluorescence microscopy. Format: ADME, cell-based. Put shortly: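 U-2 OS live cells were imaged by fluorescence microscopy across a range of conjugate concentrations and time points from 0.5 to 24 h. The intracellular signal plateau was then assessed.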
The test system of data set [8] is C2C12. Description: Cytotoxicity against mouse C2C12 cells after 48 hrs by WST-1 assay. Conditions: C2C12, 48 h. It counts as functional, cell-based. Put shortly:
as §1

Data set [9] concerns U2OS. Description: Cytotoxicity against human U2OS cells after 24 hrs by WST-1 assay. Format: functional, cell-based. In a few lines:
as §1

Data set [10] can be described thus: Cytotoxicity against rat peritoneal cells assessed as reduction in cell viability at 40 uM after 24 hrs by WST-1 assay.
Data set [11] can be described thus: Cellular uptake in Endoplasmic reticulum of human PC3 cells at 1 uM after 1 hr by fluorescence microscopy. As to conditions: pc-3, 1 h. It counts as ADME, cell-based. In a few lines: as §2
The species named for another data set is Rattus norvegicus. Description: Induction of TNFalpha production in rat peritoneal cells at 10 uM after 24 hrs using by ELISA. It counts as functional, cell-based. Put shortly: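 Rat peritoneal cells exposed to compounds at 10 μM for 24 h; secreted TNF-α quantified by ELISA; LPS (1000 pg·mL−1) and parent trilobolide (1 μM) as positive controls; mean ± SEM of two independent experiments, n = 4, compared with untreated cells.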

The test system of data set [12] is U2OS. The data set is described as follows: Cytotoxicity against human U2OS cells after 48 hrs by WST-1 assay. It counts as functional, cell-based. In a few lines:
as §1

Data set [13] can be described thus: Cellular uptake in mitochondria of human PC3 cells at 1 uM after 10 to 40 mins by fluorescence microscopy. It counts as ADME. Conditions: pc-3, 1 µM. Put shortly:
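Live cells were treated with 1 μM Bodipy conjugates for at least 40 min and then co-stained with MitoTracker Red FM (100 nM, 10 min). Imaging by fluorescence microscopy assessed colocalisation with the green signal and the state of the mitochondrial network.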

Data set [14] in a line: Cellular uptake in HEK293T cells at 1 uM after 40 mins to 24 hrs by fluorescence microscopy. Format: ADME, cell-based. As to conditions: human, hek-293t. In a few lines: as §3
The test system of a further data set is A549. Description: Cellular uptake in human A549 cells at 1 uM after 40 mins to 24 hrs by fluorescence microscopy. As to conditions: a549, 1 µM. Format: ADME, cell-based. In a few lines: as §3
The next data set deals with HeLa. Description: Cellular uptake in human HeLa cells at 1 uM after 40 mins to 24 hrs by fluorescence microscopy. Format: ADME, cell-based. Put shortly: as §3
Data set [15] deals with C2C12. Description: Cellular uptake in mouse C2C12 cells at 1 uM after 40 mins to 24 hrs by fluorescence microscopy. It counts as ADME, cell-based. As to conditions: c2c12, 1 µM. In a few lines:
as §3

In general, IC50 refers to the concentration that inhibits the measured activity by half. With `C/C=C(/C)C(=O)O[C@@H]1C[C@H]2C(=C1C)[C@@H]1OC(=O)[C@@](C)(O)[C@@]1(O)[C@@H](OC(=O)CCOCCOCCOCCOCCn1cc(COc3ccc(C4=C5C=CC=[N+]5[B-](F)(F)n5cccc54)cc3)nn1)C[C@]2(C)OC(C)=O`, the half-inhibitory concentration (IC50) in the data set on HT-29 [1] was over 50 µM; in the data set with HT-29 [4] it was over 50 µM; in the data set with MCF7 it was 6 µM; with HT-29 [6] it was 14.2 µM; in the data set with C2C12 [8] it was 6.5 µM; in the data set on U2OS [9] it was over 50 µM. This compound also gave an IC50 in the data set on U2OS [12] of 5.4 µM. Further, the Drug uptake entry in data set [2] was “Active”; in the data set on C2C12 [3], “Active”; in the data set on U2OS [7], “Active”; in data set [11], “Active”; in [13], “Not Active”. Besides, the Activity entry in data set [5] and in [10] was “Non-toxic” each time. Also, the result in the data set listed under Rattus norvegicus was Active.

Take `C/C=C(/C)C(=O)O[C@@H]1C[C@H]2C(=C1C)[C@@H]1OC(=O)[C@@](C)(O)[C@@]1(O)[C@@H](OC(=O)CCCCn1cc(COc3ccc(C4=C5C=CC=[N+]5[B-](F)(F)n5cccc54)cc3)nn1)C[C@]2(C)OC(C)=O`: the IC50 in the data set on HT-29 [1] was over 50 µM; in the data set on HT-29 [4], over 50 µM; with MCF7, 10.8 µM; with HT-29 [6] it was over 50 µM; in the data set with C2C12 [8] it was 7.5 µM; in the data set with U2OS [9], 25.6 µM. For the same compound, the IC50 in the data set with U2OS [12] amounted to 13.2 µM. The Drug uptake entry (in [14]; in [2]; with C2C12 [3]; in the data set on A549; with U2OS [7]; in [11]) was “Active” in each case. In addition, the Drug uptake entry with HeLa is recorded as “Active”; with C2C12 [15], “Active”; in [13], “Not Active”. In data set [5], the Activity is 20%.
